Data reported in paper PMC7306618 (CPT: Pharmacometrics & Systems Pharmacology, 2020).
“And” between values parts separate entries of the source, which are not always exact repeats. Equal values may be shown once. Each block holds one compound with its values, some of them ahead of it.

Key:
[1] = tested on: CYP3A; details: time‐dependent inhibition, cited from earlier work
[2] = tested on: CYP3A; test: Clinical DDI study Part 4: effect of itraconazole on fenebrutinib PK; format: in vivo, human; details: 200 mg itraconazole solution once daily × 8 days; fenebrutinib 100 mg
[3] = Phase I PK of fenebrutinib; format: in vivo, human
Method in brief: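 Oral dosing in phase I studies as solution, capsule (single and multiple-day) and 200 mg tablet. Plasma concentration–time data were used to estimate total clearance and apparent steady-state volume of distribution (Vss/F).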

[4] = tested on: OATP1B; details: rosuvastatin + fenebrutinib vs rosuvastatin alone; cited from earlier work
[5] = Fenebrutinib PBPK model parameters; design: species or system human
[6] = Fenebrutinib–H‐β‐CD complexation in vitro; format: physicochemical; details: estimated from in vitro experiment
[7] = Physicochemical properties of fenebrutinib
[8] = target: T1, human BCRP (Homo sapiens, UniProt Q9UNQ0); details: read-out: IC50 BCRP‐mediated efflux; cited from earlier work
T1 sequence (Q9UNQ0 1-655): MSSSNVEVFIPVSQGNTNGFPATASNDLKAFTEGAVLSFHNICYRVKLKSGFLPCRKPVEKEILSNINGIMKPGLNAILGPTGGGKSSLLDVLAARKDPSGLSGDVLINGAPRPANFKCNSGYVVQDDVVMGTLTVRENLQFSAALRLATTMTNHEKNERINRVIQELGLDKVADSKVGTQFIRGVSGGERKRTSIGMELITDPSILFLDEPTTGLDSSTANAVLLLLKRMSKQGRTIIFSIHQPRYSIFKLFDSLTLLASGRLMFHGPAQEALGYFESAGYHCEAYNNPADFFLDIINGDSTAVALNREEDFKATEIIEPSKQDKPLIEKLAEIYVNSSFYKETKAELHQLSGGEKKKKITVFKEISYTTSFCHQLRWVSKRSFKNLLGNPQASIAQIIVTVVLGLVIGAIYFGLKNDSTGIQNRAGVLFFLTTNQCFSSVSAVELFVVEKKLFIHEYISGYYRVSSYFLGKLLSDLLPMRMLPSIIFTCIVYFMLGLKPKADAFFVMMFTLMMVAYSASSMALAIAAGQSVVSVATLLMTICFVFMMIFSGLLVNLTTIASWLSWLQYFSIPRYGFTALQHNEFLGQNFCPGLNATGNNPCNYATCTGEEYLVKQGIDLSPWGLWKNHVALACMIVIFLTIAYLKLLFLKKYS

[9] = MDCK cell monolayer apparent permeability; format: in vitro ADME, Canine; details: dog, MDCK
Method in brief: (§1)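 Apparent permeability of test compound measured across MDCK monolayers alone and at various H‐β‐CD concentrations. These included a 46:1 H‐β‐CD:compound molar ratio, matching ~8 g H‐β‐CD per oral-solution dose with a 100 mg tablet. Change expressed relative to no H‐β‐CD. MDCK Papp was also scaled (scalar 3.9) to human jejunal Peff.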

[10] = tested on: Madin‐Darby Canine Kidney (MDCK) cell monolayer; test: MDCK cell monolayer apparent permeability; format: in vitro ADME; details: molar ratio H‐β‐CD to fenebrutinib 46:1
Method in brief: as §1

[11] = Human mass balance study; format: in vivo
[12] = Free fraction in plasma and blood/plasma partition ratio; format: in vitro ADME
[13] = target: T1, human BCRP; test: Inhibition of BCRP-mediated efflux in MDCKII cells; format: cell-based
Method in brief: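 Unbound inhibition constants (OATP1B1/1B3 uptake; BCRP efflux) derived as in vitro IC50/2, then corrected by plasma unbound fraction. This was done because the unbound fraction in the transporter incubation was not measured. Values served as gut and liver transporter inputs to the PBPK model.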

[14] = format: in vivo, dogs; details: dog, oral tablets, co‐administration with H‐β‐CD
[15] = tested on: OATP1B1/3 and BCRP; details: fenebrutinib 200 mg twice daily for 10 days; cited from earlier work

- Observed change in Tmax with itraconazole [2]: delay
- Observed decrease in Cmax with itraconazole [2]: ~ 11% and 11%
- Observed increase in AUC0‐t with itraconazole [2]: 2.28 fold and ~ 2.3 fold
- CL/F ([3]; estimated from phase I PK data): ~ 80 L/hour
- Vd/F ([3]; human, plasma, oral): ~13.4 L/kg
- Hepatic clearance as share of total CL ([5]; assigned in model): ~ 95%
- clearance ([5]; human): 18.3 mL/min
- Kcomplex with H‐β‐CD [6]: 27000 M⁻¹
- pK a1 ([7]; diprotic base): 5
- pK a2 ([7]; diprotic base): 3.7
- logP ([7]; octanol/water): 3.3
- pH solubility profile ([7]; pH 2.3): 35.9
- pH solubility profile ([7]; pH 2.6): 5.67
- pH solubility profile ([7]; pH 3.0): 1.44
- pH solubility profile ([7]; pH 3.8): 0.032
- pH solubility profile ([7]; pH 5.0): 0.001
- pH solubility profile ([7]; pH 6.1): 0.001
- Papp [9]: 15.1 ×10⁻⁶ cm/s
- Decrease in Papp relative to that without H‐β‐CD [10]: ~ 15 fold
- Share of elimination through metabolic pathway (f m) [11]: > 90%
- B/P [12]: 0.61
- Ki [13]: 0.926 µM
- Apparent rate and extent of absorption in the presence of H‐β‐CD [14]: substantially decreased
Compound: C[C@H]1CN(C2COC2)CCN1c1ccc(Nc2cc(-c3ccnc(N4CCn5c(cc6c5CC(C)(C)C6)C4=O)c3CO)cn(C)c2=O)nc1 [fenebrutinib]
- Ki ([1]; read-out: CYP3A TDI K I (apparent)): 7.9 µM
- CYP3A TDI K inact [1]: 0.684 h⁻¹
- CYP3A k inact [1]: 0.0114 min⁻¹
- Effect of multiple doses on plasma concentration‐time profiles of CP‐I and CP‐III [4]: comparable
- IC50 [8]: 9.4 µM

Compound: CC(C)c1nc(N(C)S(C)(=O)=O)nc(-c2ccc(F)cc2)c1/C=C/[C@@H](O)C[C@@H](O)CC(=O)O [rosuvastatin]
- Observed increase in AUC0–t with fenebrutinib [15]: ~2.6 fold
- Observed increase in Cmax with fenebrutinib [15]: ~ 5 fold
